Laboratory results as given in ChEMBL document CHEMBL4261499, “Chiral disubstituted piperidinyl ureas: a class of dual diacylglycerol lipase-α and ABHD6 inhibitors” (Medchemcomm, 2017).
Activity calls are given as the source filed them. No cut-off for these calls is given here.

Experiments:
Type in all cases: tissue-based
[1] = target: T1, Diacylglycerol lipase-alpha (Mus musculus) (UniProt Q6WQJ1); experiment: Inhibition of MB064 labelling of DAGLalpha in mouse brain homogenates at 10 uM pretreated for 30 mins followed by MB064 addition and measured after 20 mins by activity based protein profiling assay relative to control
T1 sequence (whole entry): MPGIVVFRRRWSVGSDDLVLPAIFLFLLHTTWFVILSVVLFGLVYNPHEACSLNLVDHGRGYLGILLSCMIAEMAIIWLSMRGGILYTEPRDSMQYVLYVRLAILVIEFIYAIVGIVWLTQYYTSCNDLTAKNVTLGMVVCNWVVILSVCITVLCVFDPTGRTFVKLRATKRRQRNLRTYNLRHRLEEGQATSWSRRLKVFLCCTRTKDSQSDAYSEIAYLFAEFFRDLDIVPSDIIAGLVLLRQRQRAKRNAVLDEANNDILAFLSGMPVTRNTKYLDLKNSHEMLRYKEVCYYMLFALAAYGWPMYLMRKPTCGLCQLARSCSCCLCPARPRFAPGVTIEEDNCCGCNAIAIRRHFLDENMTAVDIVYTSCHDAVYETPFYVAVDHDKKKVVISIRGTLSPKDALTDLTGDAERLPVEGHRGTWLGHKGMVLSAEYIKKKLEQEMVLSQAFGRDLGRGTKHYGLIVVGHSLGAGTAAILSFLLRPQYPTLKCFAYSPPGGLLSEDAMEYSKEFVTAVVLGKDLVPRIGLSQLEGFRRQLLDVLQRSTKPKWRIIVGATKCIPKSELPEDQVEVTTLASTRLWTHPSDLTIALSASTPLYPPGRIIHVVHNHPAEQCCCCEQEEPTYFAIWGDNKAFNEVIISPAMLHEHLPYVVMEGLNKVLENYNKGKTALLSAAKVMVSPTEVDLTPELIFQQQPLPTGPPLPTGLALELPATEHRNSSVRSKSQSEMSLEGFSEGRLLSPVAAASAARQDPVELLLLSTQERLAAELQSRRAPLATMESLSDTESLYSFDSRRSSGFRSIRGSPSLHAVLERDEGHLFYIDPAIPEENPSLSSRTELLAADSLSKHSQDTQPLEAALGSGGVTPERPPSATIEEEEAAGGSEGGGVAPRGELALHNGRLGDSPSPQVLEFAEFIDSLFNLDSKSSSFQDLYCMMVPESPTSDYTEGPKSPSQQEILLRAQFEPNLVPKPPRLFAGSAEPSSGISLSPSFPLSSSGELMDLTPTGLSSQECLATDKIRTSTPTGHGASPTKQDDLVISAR
Summary of the method: (§1)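 Mouse brain membrane proteome preincubated 30 min with inhibitor (10 μM), then labelled with MB064 probe (0.25 μM, 20 min). Readout by gel-based competitive ABPP. Band intensities corrected for protein loading per lane from Coomassie staining. Means ± SEM, n = 3.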

Mus musculus [2] = organism: Mus musculus; experiment: Inhibition of FP-TAMRA labelling of FAAH in mouse brain homogenates at 10 uM pretreated for 30 mins followed by FP-TAMRA addition and measured after 20 mins by activity based protein profiling assay
Summary of the method: (§2)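 Mouse brain membrane proteome (2 mg mL-1) preincubated 30 min at r.t. with inhibitor (10 μM) or DMSO vehicle, then labelled with TAMRA-FP, 500 nM final, 20 min at r.t. Reaction quenched with Laemmli sample buffer. Readout by gel-based competitive ABPP with Coomassie staining as loading control.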

[3] = target: T2, Epoxide hydrolase 4 (Mus musculus) (UniProt Q6IE26); experiment: Inhibition of MB064 labelling of ABHD7 in mouse brain homogenates at 10 uM pretreated for 30 mins followed by MB064 addition and measured after 20 mins by activity based protein profiling assay; summary of the method: as §1
T2 sequence (whole entry): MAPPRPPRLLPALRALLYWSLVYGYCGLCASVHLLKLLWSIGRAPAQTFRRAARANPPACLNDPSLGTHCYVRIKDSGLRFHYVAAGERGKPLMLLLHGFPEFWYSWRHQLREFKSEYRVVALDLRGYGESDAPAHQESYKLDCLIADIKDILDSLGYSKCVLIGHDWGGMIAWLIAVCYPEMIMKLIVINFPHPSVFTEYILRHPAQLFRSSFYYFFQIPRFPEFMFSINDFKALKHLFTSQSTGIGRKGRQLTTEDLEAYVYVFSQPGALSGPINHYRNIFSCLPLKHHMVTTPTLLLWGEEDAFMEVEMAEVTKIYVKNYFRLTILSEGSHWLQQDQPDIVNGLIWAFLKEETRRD

[4] = target: 1-acylglycerol-3-phosphate O-acyltransferase ABHD5 (Mus musculus) (UniProt Q9DBL9); experiment: Inhibition of MB064 labelling of ABHD5 in mouse brain homogenates at 10 uM pretreated for 30 mins followed by MB064 addition and measured after 20 mins by activity based protein profiling assay; summary of the method: as §1
Sequence of 1-acylglycerol-3-phosphate O-acyltransferase ABHD5 (Mus musculus) (Q9DBL9 whole entry, looked up): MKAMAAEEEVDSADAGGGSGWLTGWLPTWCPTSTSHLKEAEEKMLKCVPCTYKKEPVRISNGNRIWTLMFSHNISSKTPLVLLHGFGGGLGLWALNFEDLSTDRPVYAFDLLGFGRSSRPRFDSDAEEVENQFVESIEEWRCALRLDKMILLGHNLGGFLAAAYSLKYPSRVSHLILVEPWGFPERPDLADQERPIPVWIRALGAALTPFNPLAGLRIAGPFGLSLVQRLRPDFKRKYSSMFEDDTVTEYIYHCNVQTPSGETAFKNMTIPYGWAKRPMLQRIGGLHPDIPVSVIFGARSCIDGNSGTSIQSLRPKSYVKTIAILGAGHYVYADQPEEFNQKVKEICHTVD

Mus musculus [5] = organism: Mus musculus; experiment: Inhibition of MB064 labelling of ABHD16A in mouse brain homogenates at 10 uM pretreated for 30 mins followed by MB064 addition and measured after 20 mins by activity based protein profiling assay; summary of the method: as §1
[6] = target: T3, Monoglyceride lipase (Mus musculus) (UniProt O35678); experiment: Inhibition of FP-TAMRA labelling of MAGL in mouse brain homogenates at 10 uM pretreated for 30 mins followed by FP-TAMRA addition and measured after 20 mins by activity based protein profiling assay; summary of the method: as §2
T3 sequence (whole entry): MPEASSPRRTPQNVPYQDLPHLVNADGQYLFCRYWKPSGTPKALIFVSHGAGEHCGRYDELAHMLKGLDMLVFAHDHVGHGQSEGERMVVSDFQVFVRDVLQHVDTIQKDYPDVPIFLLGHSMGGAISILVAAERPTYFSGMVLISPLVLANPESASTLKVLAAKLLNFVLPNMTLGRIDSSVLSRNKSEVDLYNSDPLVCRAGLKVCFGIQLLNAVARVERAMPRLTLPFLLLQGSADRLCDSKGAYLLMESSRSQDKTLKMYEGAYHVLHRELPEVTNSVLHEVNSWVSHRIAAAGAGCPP

Mus musculus [7] = organism: Mus musculus; experiment: Inhibition of FP-TAMRA labelling of KIAA1363 in mouse brain homogenates at 10 uM pretreated for 30 mins followed by FP-TAMRA addition and measured after 20 mins by activity based protein profiling assay; summary of the method: as §2

Row | SMILES | inhibition [1] [%] | inhibition [3] | inhibition [4] | inhibition [6] | inhibition (Mus musculus [2]) | inhibition (Mus musculus [5]) | inhibition (Mus musculus [7])
1 | O=C(N1CCC=C[C@@H]1COCc1ccccc1)n1cc(-c2ccc(Oc3ccccc3)cc2)nn1 | 93 |  |  |  |  |  | 
2 | O=C(N1C[C@@H](O)C=C[C@@H]1COCc1ccccc1)n1cc(-c2ccc(-c3ccccc3)cc2)nn1 | 85 | Active | Active | Active | Active | Active | Active
3 | O=C(N1CCCC[C@@H]1COCc1ccccc1)n1cc(-c2ccc(-c3ccccc3)cc2)nn1 | 96 |  |  |  |  |  | 
4 | O=C(N1CCC=C[C@@H]1COCc1ccccc1)n1cc(-c2ccc(-c3ccccc3)cc2)nn1 | 94 |  |  |  |  |  | 

Continued, in another order:

Row | inhibition [1] [%] | inhibition [3] | inhibition [4] | inhibition [6] | SMILES | inhibition (Mus musculus [2]) | inhibition (Mus musculus [5]) | inhibition (Mus musculus [7])
5 | 89 | Active | Active | Active | O=C(N1CCC=C[C@@H]1COCc1ccccc1)n1cc(-c2ccccc2)nn1 | Active | Active | Active
6 | 95 | Active | Active | Active | O=C(N1CCC=C[C@@H]1COCc1ccccc1)n1cc(-c2ccc([N+](=O)[O-])cc2)nn1 | Active | Active | Active
7 | 93 |  |  |  | O=C(N1CCC=C[C@@H]1COCc1ccccc1)n1cc(-c2ccc(Br)cc2)nn1 |  |  | 
